Source: PubChem (The Scripps Research Institute Molecular Screening Center)
Hits are enriched below; roughly 1.7% of the tested compounds scored in any of these assays.
EBNA-1 inhibitor – blocks EBNA-1 binding to DNA. EBNA-1 DNA binding, fluorescence polarization. inhibition, % at 14.8 µM. 0.34% of 300,000 active. AID 1950; in the data active = inhibition above about 28%
PP5 primary – PP5 (human) phosphatase inhibition; P53041; purified PP5c, OMFP substrate fluorescence; inhibition, % at 6.7 µM; 0.18% of 320,000 active; AID 1987;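 active = inhibition above the campaign's mean inhibition across all tested compounds plus 3 SD, cut at about 9.5% in these data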;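 note: 0% = DMSO only and 100% = 100 µM cantharidin control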
Target sequence (P53041 whole entry, looked up): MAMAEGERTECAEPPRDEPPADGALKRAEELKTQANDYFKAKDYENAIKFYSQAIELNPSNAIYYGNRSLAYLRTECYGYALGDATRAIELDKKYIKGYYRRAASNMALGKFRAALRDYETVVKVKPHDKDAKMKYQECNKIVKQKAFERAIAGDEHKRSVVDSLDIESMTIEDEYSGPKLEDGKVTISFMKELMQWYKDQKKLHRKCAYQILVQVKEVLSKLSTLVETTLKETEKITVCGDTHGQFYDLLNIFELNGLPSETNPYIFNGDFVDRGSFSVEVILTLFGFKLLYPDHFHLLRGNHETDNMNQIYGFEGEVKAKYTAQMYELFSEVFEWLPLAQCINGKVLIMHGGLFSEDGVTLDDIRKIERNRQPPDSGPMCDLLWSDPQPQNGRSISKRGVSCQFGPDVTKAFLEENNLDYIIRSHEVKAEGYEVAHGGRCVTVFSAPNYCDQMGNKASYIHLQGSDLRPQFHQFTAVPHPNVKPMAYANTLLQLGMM
core dimer inh – blocks dimerization of HCV core protein. TR-FRET GST/Flag-core106 dimerization, 1536-well. inhibition, % at 5 µM. 0.33% of 300,000 active;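 active = inhibition above the mean of all tested compounds plus 3 SD, set per screening campaign, cut at about 45% in these data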
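assay system = GST-tagged and Flag-tagged HCV core protein residues 1-106 | controls = unlabelled core106 and no-GST-core106 wells | incubation = compound-protein-antibody incubation 4 h at 22.5 °C | probe or stimulus = Eu donor and XL665 acceptor anti-tag antibodies | read-out = % inhibition based on acceptor/donor emission ratio | signal = TR-FRET 671 and 617 nm emission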
PP1 counter – blocks human PP1-alpha phosphatase, a PP5 counter-screen; 0.9% of 320,000 active; P62136; inhibition, % at 6.7 µM; purified PP1alpha, OMFP fluorescence; AID 2235;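 active = inhibition above the mean inhibition of all tested compounds plus 3 SD, computed separately for each screening campaign, cut at about 15% in these data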
ZTA counter – counter-screen for EBNA-1 inhibitors: inhibitors of Epstein-Barr virus ZTA. ZTA-DNA binding, fluorescence polarization. 0.15% of 320,000 active. inhibition, % at 11 µM; in the data active = inhibition above about 33%
Target sequence (P03206 whole entry, looked up): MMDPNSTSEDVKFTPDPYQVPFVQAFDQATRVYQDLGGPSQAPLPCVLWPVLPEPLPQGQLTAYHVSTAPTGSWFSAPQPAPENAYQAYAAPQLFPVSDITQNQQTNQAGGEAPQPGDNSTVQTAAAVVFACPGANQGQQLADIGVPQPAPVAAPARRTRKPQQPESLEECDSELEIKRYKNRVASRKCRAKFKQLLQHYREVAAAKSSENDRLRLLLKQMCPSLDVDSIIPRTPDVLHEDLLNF
PP5 conf – PP5 (human) inhibition, confirmation; 22% of 460 active; inhibition, % at 6.7 µM; Purified PP5, fluorogenic phosphatase substrate, fluorescence; shares compounds with PP5 primary; in the data active = inhibition above about 9.5%
PP1 counter 3x – inhibits human PP1 phosphatase in PP5 counter-screen. 4% of 460 active. shares compounds with PP5 primary. inhibition, % at 6.7 µM. PP1 enzyme, fluorescent phosphatase substrate; in the data active = inhibition above about 16%
* = called active by the depositor; · = not tested or not shown.

SMILES | EBNA-1 inhibitor | PP5 primary | core dimer inh | PP1 counter | ZTA counter | PP5 conf | PP1 counter 3x
O=C(Cc1ccc(S(=O)(=O)N2CCOCC2)s1)Nc1ccc(N2CCOCC2)cc1 | -5.5 | 0.6 | 8.9 | 2.2 | -4.0 | · | ·
CN(c1ccc(F)cc1)S(=O)(=O)c1ccc2[nH]cc(C(=O)O)c(=O)c2c1 | 4.1 | 1.1 | 6.0 | 15.1 | 12.2 | · | ·
Clc1ccc(OCc2nc(-c3ccccn3)no2)c(Br)c1 | 6.2 | -0.2 | 7.0 | -2.5 | 2.4 | · | ·
COc1ccccc1CC(=O)O/N=C(\N)Cc1cccc2ccccc12 | 11.4 | 12.0* | 0.9 | 5.2 | 7.3 | -1.9 | -2.8
CCCN=C(C)c1c(-c2ccccc2)[nH]n(-c2nc3ccccc3s2)c1=O | -5.9 | 1.5 | 14.0 | 1.5 | 11.4 | · | ·
COC(=O)CN(C)C(=O)c1ccc(OC2CCN(S(=O)(=O)N(C)C)CC2)cc1 | 2.6 | -3.1 | 3.7 | -0.2 | 12.1 | · | ·
CCSc1nc2ccccc2c(=O)n1CCc1ccc(OC)c(OC)c1 | -10.1 | 10.1* | 5.5 | -2.7 | 3.6 | -0.9 | 0.1
COc1ccc(NS(=O)(=O)c2cccc(C(=O)NNC(=O)c3cc(S(N)(=O)=O)ccc3OC)c2)cc1 | -7.5 | 0.0 | 1.7 | -1.2 | -5.5 | · | ·
CCC(=O)Nc1cccc(NC(=O)CSc2nnc(-c3ccc(NS(C)(=O)=O)cc3)n2CC)c1 | -3.3 | 9.7* | -1.3 | 2.4 | -8.7 | -4.2 | -5.0
COc1ccc(C(CNC(=O)CNC(=O)c2ccccc2Cl)N2CCCC2)cc1 (stereo not given) | 5.4 | -2.0 | 3.5 | -2.8 | 9.1 | · | ·
CN(C)c1nc(SCCOC(=O)COc2ccc(Cl)cc2Cl)nc(N(C)C)n1 | -7.3 | 11.2* | 3.2 | -2.2 | -6.4 | -2.7 | -2.2
COc1ccc(NC(=O)CSCC(=O)N2CCN(C(=O)c3ccco3)CC2)cc1 | · | -0.6 | · | 1.1 | -4.2 | · | ·
Oc1ccccc1/C=N/Nc1cc(N2CCCC2)nc(N2CCCC2)n1 | -1.2 | 13.7* | -13.1 | 7.8 | -0.1 | 44.1* | 6.3
Cc1cc(-c2nnc3n2N=C(c2ccc(F)cc2)CS3)n[nH]1 | -4.2 | 1.1 | 2.3 | -3.5 | -10.5 | · | ·
O=C(Nc1ccccc1C(=O)N1CCOCC1)C1CC(=O)N(C2CCCC2)C1 (stereo not given) | -9.0 | 13.5* | -1.7 | 1.0 | -18.2 | -2.9 | -3.7
CSCc1c(C(=O)NCCc2ccccn2)oc2ccccc12 | -11.6 | 0.8 | -0.1 | 2.2 | 0.2 | · | ·
O=c1[nH][nH]c(C(F)(F)F)c1C=NCc1cccs1 | -0.6 | 4.4 | 1.0 | 1.6 | -17.4 | · | ·
NC(=O)CC(NC(=O)Cc1ccc(Cl)cc1)c1ccc(NCc2ccccc2)c([N+](=O)[O-])c1 (stereo not given) | -9.9 | 1.4 | 6.2 | 6.3 | -13.4 | · | ·
O=C(c1cc(-c2ccc(Cl)cc2)n(-c2ccc(Cl)cc2)n1)N1CCOCC1 | -5.9 | 13.2* | 0.3 | -1.1 | -0.6 | -2.9 | -1.5
COc1ccc(CCC(=O)Nc2nnc(C(C)(C)C)s2)cc1 | 1.7 | 12.6* | 10.9 | -0.4 | -3.4 | -0.2 | -1.2
O=C(Nc1ccon1)c1cccc(S(=O)(=O)N2CCCCC2)c1 | 9.2 | 0.4 | 12.4 | -3.2 | 14.4 | · | ·
CCCOc1ccc(C(=O)N/N=C/c2c[nH]c3ccc(Br)cc23)cc1 | 1.1 | 11.8* | 3.4 | 3.7 | 15.7 | 4.6 | 2.4
Oc1ccc(Br)cc1C=Nc1ccc(Cl)cc1 | 3.2 | 3.3 | -0.3 | -6.8 | -9.6 | · | ·
COc1ccccc1N1CC(C(=O)Nc2nnc(SCC(=O)N3CCOCC3)s2)CC1=O (stereo not given) | -0.1 | 2.3 | 2.3 | -4.9 | -4.1 | · | ·
CCCCOc1ccc(C(=O)NCCOc2cccc(OC)c2)cc1 | 14.4 | 9.8* | 3.9 | -0.6 | 15.5 | -1.0 | -0.8
SMILES | EBNA-1 inhibitor | PP5 primary | core dimer inh | PP1 counter | ZTA counter | PP5 conf | PP1 counter 3x
CO/N=C(\CCC(=O)O)c1cccs1 | -0.8 | 9.7* | -2.3 | -1.2 | 3.1 | -6.2 | -4.0
NNC(=O)c1cc(-c2cccs2)nc2ccccc12 | -8.7 | 14.9* | -1.0 | 1.7 | -17.8 | -2.8 | -1.9
Cc1cccc(S(=O)(=O)N/N=c2\sc3ccccc3n2C)c1 | -5.2 | 1.0 | -3.2 | -5.1 | 4.9 | · | ·
COc1ccc(CCNC(=O)c2cc3c(=O)n4ccccc4nc3n(Cc3ccco3)c2=N)cc1OC | 5.7 | -1.9 | 23.4 | -3.6 | 11.2 | · | ·
COCCn1c(N)c(C(=O)NCC2CCCO2)c2nc3ccccc3nc21 (stereo not given) | 5.4 | 13.4* | 8.4 | 4.1 | -10.4 | 15.1* | -3.6
COc1ccc(Oc2ccc3c(C(F)(F)F)cc(C(F)(F)F)nc3n2)cc1 | -2.2 | 15.6* | -2.7 | 0.1 | -24.5 | 3.0 | 1.5
Cn1ccnc1COc1ccc(C=O)cc1 | -5.4 | 0.0 | 6.7 | -0.1 | -0.9 | · | ·
Cc1csc(=Nc2c(C)n(C)n(-c3ccccc3)c2=O)n1-c1ccccc1 | 0.8 | 0.6 | -0.5 | -5.5 | -23.8 | · | ·
CCOC(=O)c1c(C)[nH]c(C)c1C(=O)COC(=O)/C=C/c1cccc(C(F)(F)F)c1 | -5.6 | 11.5* | -3.7 | 1.6 | 9.2 | 8.0 | 9.1
CC1(C)CC2CC(C)(CN2C(=O)COC(=O)c2cncc(Br)c2)C1 (stereo not given) | · | 0.2 | · | 5.2 | -3.9 | · | ·
COc1ccc(NC(=O)CSc2sc3c(O)cc(=O)[nH]c3c2C#N)c(OC)c1 | 2.6 | 1.4 | 12.0 | 13.4 | -1.6 | · | ·
CCCn1c(C)cc(-c2csc(N)n2)c1C | -14.3 | 3.8 | 1.9 | 7.0 | -17.3 | · | ·
O=C(/C=C/c1ccc(O)cc1)c1ccc(NC2=C(N3CCCCC3)C(=O)c3ccccc3C2=O)cc1 | 2.1 | 9.9* | 18.2 | 4.1 | -4.5 | 37.1* | 0.6
CCC(=O)NC(C)c1cc(Cl)c2cccnc2c1O (stereo not given) | · | -0.4 | · | 2.4 | -2.6 | · | ·
Cc1sc2nc(CN3CCOCC3)nc(N3CCN(S(=O)(=O)c4ccccc4)CC3)c2c1C | · | 2.8 | · | -2.7 | -4.5 | · | ·
CC1(NC(=O)CCc2nc3sc4c(c3c(=O)[nH]2)CCCC4)CCS(=O)(=O)C1 (stereo not given) | -4.6 | 10.3* | 22.2 | -22.1 | 14.3 | -4.0 | -2.1
Cc1ccc(CNC(=O)c2ccc(C#CC(C)(C)O)s2)cc1 | -7.4 | 9.6* | -0.9 | 0.7 | -23.1 | -2.7 | -1.9
COc1ccccc1CNC(=O)COC(=O)c1ccc(C)c(S(=O)(=O)N2CCOCC2)c1 | -1.6 | 0.3 | -2.5 | -4.4 | -11.5 | · | ·
CC(=O)N/C(=C/c1ccc2c(c1)OCO2)C(=O)NCc1ccccc1 | -2.5 | -0.1 | -5.8 | -2.8 | 10.7 | · | ·
CCn1c(=O)c([N+](=O)[O-])c(N2CCN(Cc3ccc4c(c3)OCO4)CC2)c2ccccc21 | -1.5 | 10.2* | 8.9 | -2.1 | 10.8 | -3.5 | -1.6
COCCn1c(N)c(C(=O)NCc2cccs2)c2nc3ccccc3nc21 | -8.3 | 10.7* | 2.5 | 0.2 | -8.0 | 5.1 | 3.9
